Assay results: ChEMBL document CHEMBL4616723, “Discovery of Antibacterials That Inhibit Bacterial RNA Polymerase Interactions with Sigma Factors” (J Med Chem, 2020)
In brackets after ≈: the same amount, converted by molar mass.

How the values were obtained:
[1] = system: Staphylococcus epidermidis; assay: Antibacterial activity against Staphylococcus epidermidis ATCC 12228 after 20 hrs by CLSI based-broth microdilution method; format: functional; settings: ATCC 12228, 20 h
Staphylococcus aureus [2] = assay: Antibacterial activity against Staphylococcus aureus ATCC 25923 after 20 hrs by CLSI based-broth microdilution method; format: functional; settings: ATCC 25923, 20 h
Enterococcus faecalis = assay: Antibacterial activity against Enterococcus faecalis ATCC 19433 after 20 hrs by CLSI based-broth microdilution method; format: functional; settings: ATCC 19433, 20 h
Enterobacter cloacae = assay: Antibacterial activity against Enterobacter cloacae ATCC 13047 after 20 hrs by CLSI based-broth microdilution method; format: functional; settings: subsp. cloacae ATCC 13047, 20 h
Streptococcus agalactiae = assay: Antibacterial activity against Streptococcus agalactiae ATCC 12386 after 20 hrs by CLSI based-broth microdilution method; format: functional; settings: ATCC 12386, 20 h
Pseudomonas aeruginosa = assay: Antibacterial activity against Pseudomonas aeruginosa ATCC 27853 after 20 hrs by CLSI based-broth microdilution method; format: functional; settings: ATCC 27853, 20 h
[3] = system: Staphylococcus saprophyticus; assay: Antibacterial activity against Staphylococcus saprophyticus ATCC 15305 after 20 hrs by CLSI based-broth microdilution method; format: functional; settings: subsp. saprophyticus ATCC 15305, 20 h
Staphylococcus aureus [4] = assay: Antibacterial activity against Staphylococcus aureus ATCC 29213 after 20 hrs by CLSI based-broth microdilution method; format: functional; settings: ATCC 29213, 20 h
Acinetobacter baumannii = assay: Antibacterial activity against Acinetobacter baumannii ATCC 19606 after 20 hrs by CLSI based-broth microdilution method; format: functional; settings: ATCC 19606 = CIP 70.34 = JCM 6841, 20 h
Escherichia coli = assay: Antibacterial activity against Escherichia coli ATCC 25922 after 20 hrs by CLSI based-broth microdilution method; format: functional; settings: ATCC 25922, 20 h
Klebsiella pneumoniae = assay: Antibacterial activity against Klebsiella pneumoniae ATCC 700603 after 20 hrs by CLSI based-broth microdilution method; format: functional; settings: ATCC 700603, 20 h
Streptococcus pyogenes = assay: Antibacterial activity against Streptococcus pyogenes ATCC 19615 after 20 hrs by CLSI based-broth microdilution method; format: functional; settings: ATCC 19615, 20 h
Streptococcus pneumoniae [5] = assay: Antibacterial activity against Streptococcus pneumoniae ATCC 49619 after 16 to 20 hrs by CLSI based-broth microdilution method; format: functional
[6] = Inhibition of N-terminal SmBiT-fused Bacillus subtilis RNAP subunit beta' CH region expressed in Escherichia coli BL21(DE3)pLysS interaction with C- terminal LgBiT-fused Bacillus subtilis RNA polymerase sigma factor SigA expressed in Escherichia coli BL21(DE3)pLysS preincubated for 10 mins followed by RNA polymerase sigma factor SigA addition and measured after 10 mins by nano-glo luciferase assay
Method in brief: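 Split-luciferase complementation in PBS: N-SmBiT-CH (2.5 μM stock) mixed with compound at desired concentrations, 10 min at 37 °C. C-LgBiT-σA (2.5 μM stock) then added, another 10 min at 37 °C. Equal volume of Nano-Glo substrate added and luminescence read. No-drug control included. Run in triplicate with technical repeats.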

[7] = Therapeutic index, ratio of CC50 for human HepG2 cells to MIC for Streptococcus pneumoniae ATCC 49619; format: toxicity; settings: read-out: TI
[8] = Therapeutic index, ratio of CC50 for human A549 cells to MIC for Streptococcus pneumoniae ATCC 49619; format: toxicity; settings: read-out: TI
A549 = assay: Cytotoxicity against human A549 cells after 48 to 72 hrs by MTT assay; format: cell-based
HepG2 = assay: Cytotoxicity against human HepG2 cells after 48 to 72 hrs by MTT assay; format: cell-based
Streptococcus pneumoniae [9] = assay: Antibacterial activity against Streptococcus pneumoniae ATCC 49619 after 20 hrs by CLSI based-broth microdilution method; format: functional; settings: ATCC 49619, 20 h

SMILES | MIC [1] [µg/mL] | MIC (Staphylococcus aureus [2]) [µg/mL] | MIC (Enterococcus faecalis) [µg/mL] | MIC (Enterobacter cloacae) [µg/mL] | MIC (Streptococcus agalactiae) [µg/mL] | MIC (Pseudomonas aeruginosa) [µg/mL] | MIC [3] [µg/mL] | MIC (Staphylococcus aureus [4]) [µg/mL] | MIC (Acinetobacter baumannii) [µg/mL] | MIC (Escherichia coli) [µg/mL] | MIC (Klebsiella pneumoniae) [µg/mL] | MIC (Streptococcus pyogenes) [µg/mL] | MIC (Streptococcus pneumoniae [5]) [µg/mL] | IC50 [6] [µM] | selectivity ratio [7] | selectivity ratio [8] | CC50 (A549) [µM] | CC50 (HepG2) [µM] | MIC (Streptococcus pneumoniae [9]) [µg/mL]
Nc1ccccc1Sc1ccc(C(=O)c2ccccc2C(=O)O)cc1[N+](=O)[O-] | > 256 | > 256 | 256 (≈ 649 µM) | > 256 | > 256 | > 256 | 256 (≈ 649 µM) | > 256 | > 256 | > 256 | > 256 | 256 (≈ 649 µM) |  |  |  |  |  |  | 
Nc1ccc(Sc2ccc(C(=O)c3ccccc3C(=O)O)cc2[N+](=O)[O-])cc1 |  |  |  | > 256 |  | > 256 |  |  | > 256 | > 256 | > 256 |  | 128 (≈ 325 µM) |  |  |  |  |  | 
O=C(O)c1cccc(NCc2ccc(Sc3ccc(Cl)c(Cl)c3)c([N+](=O)[O-])c2)c1 | 8 (≈ 17.8 µM) | 8 (≈ 17.8 µM) | 8 (≈ 17.8 µM) | > 256 | 8 (≈ 17.8 µM) | > 256 | 8 (≈ 17.8 µM) | 8 (≈ 17.8 µM) | > 256 | > 256 | > 256 | 8 (≈ 17.8 µM) |  | 42.9 |  |  |  |  | 
O=C(O)c1ccc(Br)c(NCc2ccc(Sc3ccc(Cl)c(Cl)c3)c([N+](=O)[O-])c2)c1 |  |  |  | > 256 |  | > 256 |  |  | > 256 | > 256 | > 256 |  |  |  | 24 | 18 | 67.7 | 92.6 | 4 (≈ 7.57 µM)
O=C(O)c1c(Cl)cccc1NCc1ccc(Sc2ccc(Cl)c(Cl)c2)c([N+](=O)[O-])c1 | 4 (≈ 8.27 µM) | 8 (≈ 16.5 µM) | 8 (≈ 16.5 µM) | > 256 | 4 (≈ 8.27 µM) | > 256 | 8 (≈ 16.5 µM) | 8 (≈ 16.5 µM) | > 256 | > 256 | > 256 | 2 (≈ 4.13 µM) |  | 25.1 | 12 | 11 | 93.3 | 97.7 | 
Nc1ccccc1Sc1ccc(C(=O)Nc2ccc(C(=O)O)cc2)cc1[N+](=O)[O-] |  |  |  | > 256 |  | > 256 |  |  | > 256 | > 256 | > 256 |  |  | 97 |  |  |  |  | 256 (≈ 625 µM)
CN[C@H](CC(C)C)C(=O)N[C@H]1C(=O)N[C@@H](CC(N)=O)C(=O)N[C@H]2C(=O)N[C@H]3C(=O)N[C@H](C(=O)N[C@H](C(=O)O)c4cc(O)cc(O)c4-c4cc3ccc4O)[C@H](O)c3ccc(c(Cl)c3)Oc3cc2cc(c3O[C@@H]2O[C@H](CO)[C@@H](O)[C@H](O)[C@H]2O[C@H]2C[C@](C)(N)[C@H](O)[C@H](C)O2)Oc2ccc(cc2Cl)[C@H]1O [VANCOMYCIN] |  |  | 1 (≈ 0.69 µM) |  | 1 (≈ 0.69 µM) |  | 1 (≈ 0.69 µM) |  |  |  |  | 1 (≈ 0.69 µM) |  |  |  |  |  |  | 1 (≈ 0.69 µM)
O=C(O)c1ccccc1C(=O)c1ccc(Sc2ccc(Cl)c(Cl)c2)cc1 |  |  |  | > 256 |  | > 256 |  |  | > 256 | > 256 | > 256 |  |  | 67 |  |  |  |  | 16 (≈ 39.7 µM)
O=C(O)c1ccccc1C(=O)c1ccc(Nc2cccc3cccnc23)c([N+](=O)[O-])c1 |  |  |  | > 256 |  | > 256 |  |  | > 256 | > 256 | > 256 |  |  |  |  |  |  |  | > 256
O=C(O)c1ccccc1C(=O)c1ccc(Nc2cccc(Cl)c2)c([N+](=O)[O-])c1 |  |  |  | > 256 |  | > 256 |  |  | > 256 | > 256 | > 256 |  |  |  |  |  |  |  | 256 (≈ 645 µM)
O=C(O)c1ccccc1C(=O)c1ccc(Nc2ccccc2)c([N+](=O)[O-])c1 |  |  |  | > 256 |  | > 256 |  |  | > 256 | > 256 | > 256 |  |  |  |  |  |  |  | 256 (≈ 707 µM)
NC1CCCCC1Nc1ccc(C(=O)c2ccccc2C(=O)O)cc1[N+](=O)[O-] (stereo not given) |  |  |  | > 256 |  | > 256 |  |  | > 256 | > 256 | > 256 |  |  |  |  |  |  |  | > 256
NS(=O)(=O)c1cccc(NCc2ccc(Sc3ccc(Cl)c(Cl)c3)c([N+](=O)[O-])c2)c1 |  |  |  | > 256 |  | > 256 |  |  | > 256 | > 256 | > 256 |  |  |  |  |  |  |  | 64 (≈ 132 µM)
N#Cc1ccccc1NCc1ccc(Sc2ccc(Cl)c(Cl)c2)c([N+](=O)[O-])c1 |  |  |  | > 256 |  | > 256 |  |  | > 256 | > 256 | > 256 |  |  |  |  |  |  |  | > 256
Nc1ccccc1Sc1ccc(CNc2ccc(C(=O)O)cc2)cc1[N+](=O)[O-] |  |  |  | > 256 |  | > 256 |  |  | > 256 | > 256 | > 256 |  |  |  |  |  |  |  | 256 (≈ 647 µM)
O=C(O)c1ccccc1C(=O)c1ccc(N2CCOCC2)c([N+](=O)[O-])c1 |  |  |  | > 256 |  | > 256 |  |  | > 256 | > 256 | > 256 |  |  |  |  |  |  |  | > 256
CC(=O)Nc1cccc(Sc2ccc(C(=O)c3ccccc3C(=O)O)cc2[N+](=O)[O-])c1 |  |  |  | > 256 |  | > 256 |  |  | > 256 | > 256 | > 256 |  |  |  |  |  |  |  | 256 (≈ 587 µM)
O=C(Nc1cccc(Sc2ccc(C(=O)c3ccccc3C(=O)O)cc2[N+](=O)[O-])c1)c1ccccc1 |  |  |  | > 256 |  | > 256 |  |  | > 256 | > 256 | > 256 |  |  |  |  |  |  |  | 32 (≈ 64.2 µM)
Nc1ccccc1Sc1ccc(CNc2ccccc2C(=O)O)cc1[N+](=O)[O-] |  |  |  | > 256 |  | > 256 |  |  | > 256 | > 256 | > 256 |  |  |  |  |  |  |  | 64 (≈ 162 µM)
O=C(O)c1ccccc1C(=O)c1ccc(Sc2ccccn2)c([N+](=O)[O-])c1 |  |  |  | > 256 |  | > 256 |  |  | > 256 | > 256 | > 256 |  |  |  |  |  |  |  | > 256
COc1ccc(Nc2ccc(C(=O)c3ccccc3C(=O)O)cc2[N+](=O)[O-])cc1 |  |  |  | > 256 |  | > 256 |  |  | > 256 | > 256 | > 256 |  |  |  |  |  |  |  | > 256
